Data: ChEMBL document CHEMBL1177857, “Functionalized aurones as inducers of NAD(P)H:quinone oxidoreductase 1 that activate AhR/XRE and Nrf2/ARE signaling pathways: synthesis, evaluation and SAR” (Eur J Med Chem, 2010)

Assays:
[1] = Cytotoxicity against mouse Hepa-1c1c7 cells assessed as cell survival at 5 uM after 48 hrs by MTT assay; assay type: cell-based; details: read-out: Activity
How it was run: (§1)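 MTT (0.5 mg/ml) added for 3 h at 37 °C, formazan dissolved in DMSO and read at 590 nm. Survival (%) = (A treated − A blank)/(A untreated − A blank) × 100.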

CYP1A1 [2] = biological target: T1, CYP1A1 (Mus musculus, UniProt P30561); assay: Induction of Ah receptor in mouse Hepa-1c1c7 cells assessed as induction of CYP1A1 activity at 10 uM after 48 hrs by EROD assay relative to control; assay type: cell-based; details: probe ethoxyresorufin (EROD), read-out: FC
T1 sequence (P30561 whole entry): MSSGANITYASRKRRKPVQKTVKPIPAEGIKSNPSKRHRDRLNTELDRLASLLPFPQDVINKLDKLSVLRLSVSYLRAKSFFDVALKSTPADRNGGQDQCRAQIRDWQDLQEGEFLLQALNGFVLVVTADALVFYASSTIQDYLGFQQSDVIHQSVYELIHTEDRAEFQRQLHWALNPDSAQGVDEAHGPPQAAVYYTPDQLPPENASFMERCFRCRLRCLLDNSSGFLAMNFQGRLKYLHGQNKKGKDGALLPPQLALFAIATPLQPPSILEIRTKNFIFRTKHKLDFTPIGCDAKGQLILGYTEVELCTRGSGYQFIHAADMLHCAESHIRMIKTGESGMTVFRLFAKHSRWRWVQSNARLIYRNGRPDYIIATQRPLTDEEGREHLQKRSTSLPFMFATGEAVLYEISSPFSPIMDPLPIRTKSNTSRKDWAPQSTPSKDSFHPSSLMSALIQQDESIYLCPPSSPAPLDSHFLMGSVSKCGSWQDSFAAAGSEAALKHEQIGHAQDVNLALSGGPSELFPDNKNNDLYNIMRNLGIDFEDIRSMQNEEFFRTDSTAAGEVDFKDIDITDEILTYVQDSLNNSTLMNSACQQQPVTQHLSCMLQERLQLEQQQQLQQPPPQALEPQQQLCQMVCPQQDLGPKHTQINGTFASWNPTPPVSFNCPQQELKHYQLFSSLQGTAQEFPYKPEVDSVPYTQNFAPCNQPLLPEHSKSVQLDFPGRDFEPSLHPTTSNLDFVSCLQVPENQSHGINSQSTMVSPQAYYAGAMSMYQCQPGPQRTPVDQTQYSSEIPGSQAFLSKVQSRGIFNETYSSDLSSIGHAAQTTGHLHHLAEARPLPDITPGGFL
How it was run: (§2)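 Hepa1c1c7 cells at 10⁴/well grown 24 h, then given compound at one fixed concentration for 48 h. After a PBS wash, cells incubated 40 min at 37 °C with 5 µM 7-ethoxyresorufin plus 2 mM salicylamide. Resorufin fluorescence read at ex 530/em 590 nm. Fold induction = (F cells+compound − F blank)/(F control − F blank); mean ± SD, n = 3.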

[3] = Induction of NQO1 activity in mouse Hepa-1c1c7 cells at 5 uM after 48 hrs relative to control
[4] = Cytotoxicity against mouse Hepa-1c1c7 cells assessed as cell survival at 25 uM after 48 hrs by MTT assay; assay type: cell-based; details: read-out: Activity; how it was run: as §1
[5] = Induction of NQO1 activity in mouse Hepa-1c1c7 cells at 25 uM after 48 hrs relative to control
CYP1A1 [6] = biological target: T1, CYP1A1; assay: Induction of Ah receptor in mouse Hepa-1c1c7 cells assessed as induction of CYP1A1 activity at 25 uM after 48 hrs by EROD assay relative to control; assay type: cell-based; details: probe ethoxyresorufin (EROD), read-out: FC; how it was run: as §2
CYP1A1 [7] = biological target: T1, CYP1A1; assay: Induction of Ah receptor in mouse Hepa-1c1c7 cells assessed as induction of CYP1A1 activity at 5 uM after 48 hrs by EROD assay relative to control; assay type: cell-based; details: probe ethoxyresorufin (EROD), read-out: FC; how it was run: as §2
[8] = Induction of NQO1 activity in mouse Hepa-1c1c7 cells at 1 uM after 48 hrs relative to control

Row | Structure (SMILES) | viability at 48 h, 5 µM [1] [%] | fold induction at 48 h, 10 µM (CYP1A1 [2]) | fold change (FC) [3] | viability at 48 h, 25 µM [4] [%] | fold change (FC) [5] | fold induction at 48 h, 25 µM (CYP1A1 [6]) | fold induction at 48 h, 5 µM (CYP1A1 [7]) | fold change (FC) [8]
1 | COc1cc(OC)c2c(c1)O/C(=C\c1cccc(O)c1O)C2=O | 88 | 0.97 | 2.53 |  |  |  |  | 
2 | O=C1/C(=C/c2cccc(O)c2)Oc2cc(O)ccc21 | 112 |  | 1.64 | 106 | 2.92 | 1.08 |  | 
3 | COc1cc(OC)c2c(c1)O/C(=C\c1ccccn1)C2=O | 92 | 0.98 | 2.26 |  |  |  |  | 
4 | COc1cc(OC)c2c(c1)O/C(=C\c1ccncc1)C2=O | 101 |  | 1.82 | 110 | 4.5 | 1.73 |  | 
5 | O=C1/C(=C/c2ccccc2Cl)Oc2cc(O)cc(O)c21 | 101 | 1.18 | 2.64 |  |  |  |  | 
6 | COc1ccccc1/C=C1\Oc2ccc(O)cc2C1=O | 97 |  | 3.1 | 95 |  | 1.68 |  | 
7 | COc1cc(OC)c2c(c1)O/C(=C\c1cccc(F)c1)C2=O | 89 |  | 4.47 |  |  |  | 1.48 | 
8 | COc1cc(OC)c2c(c1)O/C(=C\c1ccccc1F)C2=O | 66 |  |  |  |  |  |  | 2.6
9 | O=C1/C(=C/c2ccc(O)cc2)Oc2cc(O)cc(O)c21 | 105 |  | 1.23 | 98 | 1.95 | 1.05 |  | 
10 | O=C1/C(=C/c2ccccc2F)Oc2cc(O)cc(O)c21 | 110 | 1 | 2.2 | 96 |  |  |  | 
11 | O=C1/C(=C/c2cccc(Cl)c2)Oc2ccc(O)cc21 | 101 | 2.95 | 4.68 |  |  |  |  | 
12 | COc1cc(OC)c2c(c1)OC(=O)/C2=C\c1ccccc1Cl | 90 | 0.97 | 2.12 |  |  |  |  | 
13 | COc1cccc(/C=C2\Oc3cc(O)cc(O)c3C2=O)c1 | 112 | 1.13 | 2.15 |  |  |  |  | 
14 | O=C1/C(=C/c2ccccc2O)Oc2ccc(O)cc21 | 99 | 2.01 | 2.65 | 104 |  |  |  | 
15 | O=C1Oc2ccc(O)cc2/C1=C/c1ccc(Cl)cc1 | 90 | 1.04 | 2.49 |  |  |  |  | 
16 | COc1cc(OC)c2c(c1)O/C(=C\c1ccc(F)cc1)C2=O | 93 |  |  |  |  |  |  | 2.16
17 | COc1cc(/C=C2\Oc3cc(O)cc(O)c3C2=O)ccc1O | 97 |  | 1.53 | 98 | 2.54 | 1.06 |  | 

Row | Structure (SMILES) | viability at 48 h, 5 µM [1] [%] | fold induction at 48 h, 10 µM (CYP1A1 [2]) | fold change (FC) [3] | viability at 48 h, 25 µM [4] [%] | fold change (FC) [5] | fold induction at 48 h, 25 µM (CYP1A1 [6]) | fold induction at 48 h, 5 µM (CYP1A1 [7]) | fold change (FC) [8]
18 | COc1cc(OC)c2c(c1)O/C(=C\c1cccc(O)c1)C2=O | 104 |  | 1.2 | 100 | 2.07 | 1.16 |  | 
19 | O=C1/C(=C/c2ccccc2O)Oc2cc(O)ccc21 | 113 |  | 1.45 | 102 | 2.11 | 1.07 |  | 
20 | O=C1/C(=C/c2cccc(Cl)c2)Oc2cc(O)ccc21 | 111 | 1.05 | 2.85 | 98 |  |  |  | 
21 | COc1cc(OC)c2c(c1)O/C(=C\c1ccccc1Cl)C2=O | 105 |  | 5.6 |  |  |  | 1.55 | 
22 | O=C1Oc2ccc(O)cc2/C1=C/c1ccccc1O | 115 | 1.12 | 2.43 |  |  |  |  | 
23 | COc1cc(OC)c2c(c1)O/C(=C\c1cccc(Cl)c1)C2=O | 103 |  | 3.98 |  |  |  | 1.18 | 
24 | O=C1/C(=C/c2ccc(Cl)cc2)Oc2cc(O)ccc21 [6-HYDROXY-4'-CHLORO AURONE] | 120 |  | 1.51 |  | 2.55 | 1.24 |  | 
25 | COc1cc(OC)c2c(c1)OC(=O)/C2=C\c1ccccc1OC | 118 |  | 1.79 | 107 | 3.57 | 1.03 |  | 
26 | O=C1Oc2ccc(O)cc2/C1=C/c1ccc(O)cc1 | 111 |  | 1.3 | 101 | 1.6 |  |  | 
27 | O=C1/C(=C/c2ccccc2Cl)Oc2ccccc21 | 111 |  | 0.92 | 98 | 1.17 |  |  | 
28 | COc1cc(OC)c2c(c1)OC(=O)/C2=C\c1ccccc1 | 100 |  | 1.43 | 96 | 2.1 | 1.04 |  | 
29 | COc1cc(OC)c2c(c1)O/C(=C\c1ccc([N+](=O)[O-])cc1)C2=O | 88 |  | 1.61 | 88 | 1.6 |  |  | 
30 | O=C1/C(=C/c2cccc(O)c2)Oc2cc(O)cc(O)c21 | 111 |  | 1.6 | 106 | 1.58 |  |  | 
31 | O=C1Oc2ccc(O)cc2/C1=C/c1ccccc1Cl | 93 |  | 1.02 | 87 | 1.3 |  |  | 
32 | COc1ccccc1/C=C1\Oc2cc(O)ccc2C1=O | 95 |  | 0.46 | 96 | 0.61 |  |  | 
33 | COc1cc(/C=C2\Oc3cc(O)cc(O)c3C2=O)cc(OC)c1OC | 99 |  | 1.47 | 94 | 1.6 |  |  | 
